According to ChEMBL document CHEMBL1129558, “2(S)-((3,5-bis(trifluoromethyl)benzyl)-oxy)-3(S)-phenyl-4- ((3-oxo-1,2,4-triazol-5-yl)methyl)morpholine (1): a potent, orally active, morpholine-based human neurokinin-1 receptor antagonist” (J Med Chem, 1996):

Columns and labels:
Substance-P receptor = Substance-P receptor (Homo sapiens, UniProt P25103); assay: Displacement of [125I]-labeled SP from human Tachykinin receptor 1 expressed in CHO cells; type: cell-based
Procedure, shortened: (§1)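 Human receptor expressed in CHO cells; values are given as mean with SD from 3 determinations unless otherwise stated.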

Cavia porcellus = assay: SP-induced dermal inflammation assay in guinea pig after peroral administration followed by SP challenge id after 1 hr; type: functional; conditions: oral, read-out: ID50 (the source's name)
Procedure, shortened: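 Guinea pigs received antagonist orally, then an intradermal substance P challenge 1 h later. Read-out was SP-induced plasma extravasation in skin. Dose–response data used 5–12 animals per data point.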

[1] = Physicochemical property was determined; type: ADME
Neuromedin-K receptor = molecular target: T1, Neuromedin-K receptor (Homo sapiens, UniProt P29371); assay: Displacement of [125I]-labeled SP from the human Tachykinin receptor 3 expressed in CHO cells; type: cell-based; procedure, shortened: as §1
T1 sequence (P29371 whole entry): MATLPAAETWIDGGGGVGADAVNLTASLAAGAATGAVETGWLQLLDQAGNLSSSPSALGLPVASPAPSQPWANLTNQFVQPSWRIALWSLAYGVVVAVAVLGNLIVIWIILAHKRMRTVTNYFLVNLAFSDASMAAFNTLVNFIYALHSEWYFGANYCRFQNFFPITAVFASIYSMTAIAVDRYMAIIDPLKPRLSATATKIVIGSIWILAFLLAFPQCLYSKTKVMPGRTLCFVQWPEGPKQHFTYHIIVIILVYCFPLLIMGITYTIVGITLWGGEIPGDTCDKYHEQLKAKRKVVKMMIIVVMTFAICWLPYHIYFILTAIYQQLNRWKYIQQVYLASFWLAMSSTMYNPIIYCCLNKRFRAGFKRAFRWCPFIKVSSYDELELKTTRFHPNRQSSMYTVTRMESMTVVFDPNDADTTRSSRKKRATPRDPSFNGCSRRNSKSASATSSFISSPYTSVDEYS

[2] = Inhibition of [3H]diltiazem binding to L-type [Ca2+] channel in rabbit skeletal muscle; type: tissue-based, Oryctolagus cuniculus, Muscle tissue
Substance-K receptor = molecular target: T2, Substance-K receptor (Homo sapiens, UniProt P21452); assay: Displacement of [125I]-labeled SP from the human Tachykinin receptor 2 expressed in CHO cells; type: cell-based; procedure, shortened: as §1
T2 sequence (P21452 whole entry): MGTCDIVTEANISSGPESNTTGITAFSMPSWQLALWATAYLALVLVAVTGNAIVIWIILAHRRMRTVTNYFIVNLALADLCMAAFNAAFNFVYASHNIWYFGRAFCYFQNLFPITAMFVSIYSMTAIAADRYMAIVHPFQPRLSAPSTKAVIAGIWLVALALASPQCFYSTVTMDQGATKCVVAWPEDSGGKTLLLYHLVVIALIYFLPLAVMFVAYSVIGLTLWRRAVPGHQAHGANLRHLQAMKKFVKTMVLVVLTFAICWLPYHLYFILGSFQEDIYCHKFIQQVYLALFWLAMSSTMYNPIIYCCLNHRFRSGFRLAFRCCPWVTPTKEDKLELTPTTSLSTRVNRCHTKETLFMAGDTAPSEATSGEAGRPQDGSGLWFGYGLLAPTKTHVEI

[3] = Physicochemical property pKa of piperdine amine was determined
[4] = Physicochemical property pKa of benzyl amine was determined

Sequence of Substance-P receptor (P25103 whole entry): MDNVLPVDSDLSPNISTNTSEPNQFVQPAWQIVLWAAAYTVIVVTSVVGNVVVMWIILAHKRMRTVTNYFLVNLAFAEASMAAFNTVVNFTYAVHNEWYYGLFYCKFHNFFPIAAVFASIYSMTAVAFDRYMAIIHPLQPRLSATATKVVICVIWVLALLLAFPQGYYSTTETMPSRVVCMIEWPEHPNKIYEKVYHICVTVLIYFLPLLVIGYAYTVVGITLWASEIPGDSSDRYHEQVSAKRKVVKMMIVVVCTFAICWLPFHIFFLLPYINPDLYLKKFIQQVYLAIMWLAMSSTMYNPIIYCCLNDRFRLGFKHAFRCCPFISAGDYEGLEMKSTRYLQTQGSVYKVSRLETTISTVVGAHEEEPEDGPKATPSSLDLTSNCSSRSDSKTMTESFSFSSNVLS

| SMILES | IC50 (Substance-P receptor) [nM] | further results |
| --- | --- | --- |
| O=C(O)CN1CCO[C@H](OCc2cc(C(F)(F)F)cc(C(F)(F)F)c2)[C@@H]1c1ccccc1 | 66 |  |
| FC(F)(F)c1cc(CO[C@@H]2OCCN[C@H]2c2ccccc2)cc(C(F)(F)F)c1 (stereo in doubt; 12) | 376 |  |
| FC(F)(F)c1cc(CO[C@H]2OCCN[C@@H]2c2ccccc2)cc(C(F)(F)F)c1 (stereo in doubt; 13) | 287 |  |
| FC(F)(F)c1cc(CO[C@@H]2OCCN[C@@H]2c2ccccc2)cc(C(F)(F)F)c1 (stereo in doubt; 14) | 59 |  |
| FC(F)(F)c1cc(CO[C@@H]2OCCN[C@@H]2c2ccccc2)cc(C(F)(F)F)c1 (stereo in doubt; 21) | 116 |  |
| COc1ccccc1CN[C@H]1CCCN[C@H]1c1ccccc1 [CP-99994] |  | ED50 (Cavia porcellus): 1.6 mg/kg; pKa [3]: 8.7; pKa [4]: 4; IC50 [2]: 4 µM |

The remaining compounds from weak to strong by IC50 (Substance-P receptor), led by results:

| IC50 (Substance-P receptor) [nM] | SMILES | further results |
| --- | --- | --- |
| 21 | FC(F)(F)c1cc(CO[C@H]2OCCN[C@@H]2c2ccccc2)cc(C(F)(F)F)c1 (stereo in doubt; 20) |  |
| 19 | FC(F)(F)c1cc(CO[C@@H]2OCCN[C@H]2c2ccccc2)cc(C(F)(F)F)c1 (stereo in doubt; 22) |  |
| 1.6 | COC(=O)CN1CCO[C@H](OCc2cc(C(F)(F)F)cc(C(F)(F)F)c2)[C@@H]1c1ccccc1 |  |
| 1.1 | NC(=O)CN1CCO[C@H](OCc2cc(C(F)(F)F)cc(C(F)(F)F)c2)[C@@H]1c1ccccc1 |  |
| 0.13 | FC(F)(F)c1cc(CO[C@H]2OCCN(Cn3cncn3)[C@H]2c2ccccc2)cc(C(F)(F)F)c1 |  |
| 0.09 | O=c1[nH]nc(CN2CCO[C@H](OCc3cc(C(F)(F)F)cc(C(F)(F)F)c3)[C@@H]2c2ccccc2)[nH]1 | ED50 (Cavia porcellus): 0.009 mg/kg; pKa [1]: < 3; IC50 (Neuromedin-K receptor): 150 nM; IC50 [2]: 11 µM; IC50 (Substance-K receptor): 7 µM |
